DSG3 Ab inh: blocks pemphigus antibody binding to human desmoglein-3. 310,000 tested, 0.48% active. AID 588358. binding (percent of control), % at 10 µM. DSG3-coupled beads, scFv-anti-DSG3-GFP binding, flow cytometry; active compounds read low. P32926;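 active = binding more than 3 SD below its plate's average and above zero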;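 also: hits lower antibody fragment binding to DSG3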
Target sequence (P32926 whole entry, looked up, the tested form may be a part): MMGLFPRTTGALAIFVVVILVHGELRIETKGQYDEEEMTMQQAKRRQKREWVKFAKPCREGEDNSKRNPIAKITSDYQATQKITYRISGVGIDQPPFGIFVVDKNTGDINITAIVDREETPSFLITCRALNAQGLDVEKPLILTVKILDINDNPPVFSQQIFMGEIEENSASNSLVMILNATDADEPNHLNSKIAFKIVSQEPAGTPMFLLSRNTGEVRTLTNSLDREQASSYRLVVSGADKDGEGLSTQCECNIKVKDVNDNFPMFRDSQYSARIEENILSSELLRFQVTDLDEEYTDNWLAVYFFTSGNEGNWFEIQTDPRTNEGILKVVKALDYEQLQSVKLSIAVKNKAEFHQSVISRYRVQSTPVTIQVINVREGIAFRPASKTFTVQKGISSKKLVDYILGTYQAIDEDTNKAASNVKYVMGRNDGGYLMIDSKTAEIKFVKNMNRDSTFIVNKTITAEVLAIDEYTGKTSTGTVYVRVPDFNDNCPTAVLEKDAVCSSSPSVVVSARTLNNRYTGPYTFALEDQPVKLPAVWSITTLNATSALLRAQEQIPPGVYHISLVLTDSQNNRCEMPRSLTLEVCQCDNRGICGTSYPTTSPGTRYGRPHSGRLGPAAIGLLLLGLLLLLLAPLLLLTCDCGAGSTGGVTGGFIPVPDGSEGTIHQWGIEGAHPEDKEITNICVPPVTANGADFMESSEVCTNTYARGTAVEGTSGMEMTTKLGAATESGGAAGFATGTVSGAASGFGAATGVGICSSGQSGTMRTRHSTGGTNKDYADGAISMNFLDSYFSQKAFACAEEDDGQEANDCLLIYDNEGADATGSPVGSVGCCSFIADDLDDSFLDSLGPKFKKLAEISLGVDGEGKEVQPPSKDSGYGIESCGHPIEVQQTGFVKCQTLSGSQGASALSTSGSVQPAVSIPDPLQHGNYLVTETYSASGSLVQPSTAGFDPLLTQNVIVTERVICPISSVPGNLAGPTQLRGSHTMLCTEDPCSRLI
UHRF1 MBD2 ctr: human UHRF1 methylated DNA binding inhibitors; inhibition, % at 4.4 µM; 370,000 tested, 0.75% active; AID 687016; UHRF1 binding to methylated oligo, TR-FRET; Q96T88; in the data active = inhibition above about 21%;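 also: UHRF1 SRA domain binding a hemimethylated CpG hairpin DNA probe; 0% = median of test compound wells and 100% = reference inhibitor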
DNMT1 inh: DNMT1 (human) enzyme inhibition | DNMT1 molecular beacon, Hinp1I cleavage, fluorescence | inhibition (reported as % activation of signal), % at 10 µM | 360,000 tested, 0.83% active; in the data active = inhibition above about 50%
NS3 helicase inh: inhibitors of Hepatitis C virus NS3 helicase; NS3 helicase DNA unwinding, Cy5 molecular beacon fluorescence; inhibition, % at 10.9 µM; 290,000 tested, 0.56% active; AID 1800;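 active = inhibition above the mean of all tested compounds plus 3 SD, set per campaign, cut at about 35% in these data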;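 also: 0% = DMSO wells and 100% = thioflavine S control wells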
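assay system = NS3 helicase fragment of HCV | buffer or medium = MOPS pH 6.5, MgCl2, DTT, Tween20, BSA | timing = 60 min unwinding reaction at 25 °C after ATP addition | signal = Cy5 beacon fluorescence read at start and 1 h | read-out basis = % inhibition of unwinding | control set = low DMSO, high thioflavine S at 110 µM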
MBD2 DNA inh: inhibitors of human MBD2 binding to methylated oligonucleotide. TR-FRET. 370,000 tested, 0.31% active. inhibition, % at 4.4 µM. AID 686964; in the data active = inhibition above about 13%
SUMO1 PPI mod: modulators of human SUMO1-mediated protein-protein interactions | SUMO1 binding to a labelled peptide, TR-FRET, 1 h | inhibition, % at 20 µM | 360,000 tested, 0.33% active | AID 602429; in the data active = inhibition above about 37%
* = called active by the depositor; · = not tested or not shown. Hits are enriched below; roughly 2.5% of the tested compounds scored in any of these assays.

SMILES	DSG3 Ab inh	UHRF1 MBD2 ctr	DNMT1 inh	NS3 helicase inh	MBD2 DNA inh	SUMO1 PPI mod
c1ccc(CNC23CC4CC(CC(C4)C2)C3)nc1	97	1	0	-5	4	4
CCCOc1cccc(C(=O)Nc2ccc(Br)cc2F)c1	62*	2	2	-6	-6	-5
Clc1ccccc1-c1nnc(-c2ccc3c(c2)OCO3)o1	79*	2	-1	-5	1	-2
O=C(COC(=O)c1ccc(S(=O)(=O)N2CCc3ccccc3C2)cc1)NC1CCS(=O)(=O)C1 (stereo not given)	67*	-1	-2	5	1	21
CC(C)C1C(C#N)=C(N)Oc2n[nH]c(-c3cccs3)c21 (stereo not given)	106	-4	-9	14	-2	7
COc1ccc(CNc2nc3ccccc3s2)cc1OC	115	1	-3	-6	0	4
Cc1ccc2nc(-c3ccc(F)cc3)c(CC3CCCCC3)n2c1	·	21*	·	·	13	6
NC1=NC(=O)/C(=C/c2ccc(-c3ccc(S(N)(=O)=O)cc3)o2)S1	115	-14	9	10	-4	88*
COc1ccc(-n2c(SCC(=O)Nc3ccc(C(N)=O)cc3)nc3ccccc3c2=O)cc1OC	95	-1	-4	-12	0	21
Brc1ccc2ncnc(NCc3ccccc3)c2c1	107	-2	-5	10	-3	-1
N=C(N)c1ccc(N=Nc2c(O)ccc3c2[nH]c2ccccc23)cc1	69*	16	51*	·	11	129*
O=C(NCc1ccccc1F)c1cccc(S(=O)(=O)N2CCCCC2)c1	·	5	6	·	1	2
CCC(C)c1ccc2oc(-c3ccc(NC(=O)c4ncn[nH]4)cc3)nc2c1 (stereo not given)	103	2	22	-4	0	2
Cc1cccc(N2C(S)=C(C#N)C(=O)NC2c2ccco2)c1 (stereo not given)	98	-5	-17	8	-1	5
O=C(COC(=O)/C=C/c1cccc(Cl)c1)Nc1c(F)cccc1F	-5.5*	2	14	·	-1	0
Cc1ccc(NC(=O)CC2SC(=O)N(c3ccccc3)C2=O)cc1 (stereo not given)	74	-8	0	33	0	-1
CCC(CO)Oc1cc(NCc2ccccc2)c2ncn(C(C)C)c2c1 (stereo not given)	110	-3	-12	·	-7	0
CCOC(=O)c1ccc(Nc2ccc(-c3ccc(OC)c(OC)c3)nn2)cc1	86*	-5	-4	2	-5	-1
CN(C)[C@@H]1C(=O)C(C(=O)NCN2CCCC2)=C(O)[C@@]2(O)C(=O)C3=C(O)c4c(O)cccc4[C@@](C)(O)C3CC12 (stereo not given in full)	·	·	·	47*	·	·
Cc1onc(-c2c(Cl)cccc2Cl)c1C(=O)c1ccc(F)cc1	104	1	2	-3	1	3
Cc1c2ccccc2nc2ccccc12	·	-7	-8	·	-2	-26
CN(C)CCNC(=O)c1cccc2ccc(-c3ccc(-c4ccccc4)cc3)nc12	90	37*	28	·	3	24
O=C(COC(=O)c1cc2ccccc2oc1=O)Nc1cccc(S(=O)(=O)N2CCCCCC2)c1	100	-1	8	9	10	-2
Cc1cc(Oc2ccccc2F)nc(NCc2ccccc2)n1	-3.2*	1	-2	-13	4	-3
CCC1CCc2sc(C(=O)N(C)CC(=O)Nc3cccc(OC)c3)cc2C1 (stereo not given)	92	66*	-1	·	-5	7
SMILES	DSG3 Ab inh	UHRF1 MBD2 ctr	DNMT1 inh	NS3 helicase inh	MBD2 DNA inh	SUMO1 PPI mod
CC(C)(C)c1ccc(C(=O)CC(Sc2ccc(Cl)cc2)C(=O)O)cc1 (stereo not given)	98	0	4	16	-1	0
CN(C)CCCN(C(=O)c1ccco1)c1nc(-c2ccc(Cl)cc2)cs1	106	81*	-1	-49	0	-1
CCN(c1ccccc1)S(=O)(=O)c1cccc(C(=O)NCC(c2ccc(F)cc2)N2CCOCC2)c1 (stereo not given)	112	43*	-9	·	-1	-54
O=C(Nc1nc2c(F)cccc2s1)c1ccco1	110	0	4	6	-1	2
O=C(CNC(=O)c1ccccc1)N=Nc1c(O)[nH]c2ccc(Br)cc12	104	-4	4	9	0	-12
COc1ccccc1N/C(=N/c1nc(C)cc(C)n1)NC(C)=O	·	·	·	-1	·	·
CC(C)c1ccc(-n2nc3ccc(N)cc3n2)cc1	103	0	-25	9	-4	-4
CCOC(=O)c1ccc2[nH]c(C)c(C)c2c1	103	-1	-1	-1	-2	0
COC(=O)c1c(NC(=O)CN2C(=O)NC3(CCC(C)CC3)C2=O)sc2c1CCC2 (stereo not given)	113	-2	6	·	4	0
Cc1ccc2nc(SCC(=O)Nc3ccc(Cl)cc3)nc(=O)n2c1	112	2	-1	·	5	86*
COc1ccc(C2=NS(=O)(=O)N(C)C(C(=O)NC3CCCCC3)=C2)cc1	-19*	0	0	3	0	-22
Cc1ccc(/C=C2\C(=O)ON=C2c2ccccc2)o1	121	-4	1	24	-1	-6
CCC(C)NS(=O)(=O)c1ccc(S(=O)(=O)N(CC(=O)Nc2ccccc2)CC2CCCO2)cc1 (stereo not given)	97	5	-5	-10	7	3
CC(C)Cc1nnc(NC(=O)CSc2ccccn2)s1	108	-4	4	0	2	-3
Fc1cccc(Nc2ncnc3sc4c(c23)CCC4)c1	100	-2	0	5	-6	5
CCN(C(=O)c1ccncc1)c1c(N)n(Cc2ccccc2)c(=O)[nH]c1=O	98	-1	2	·	-5	-2
CC1(C(=O)NCc2ccccc2)Cc2c(-c3ccc(C(N)=O)cc3)ccnc2O1 (stereo not given)	·	6	1	·	3	1
CC(NC1=CC(=O)c2cccnc2C1=O)C(O)c1ccccc1 (stereo not given)	85	2	72*	·	-13	-18
O=C(c1ccccc1O)N1CCOCC1	96	1	0	-9	-1	4
CC(C)c1ccc(C2CC(=O)c3cnc(N4CCc5ccccc5C4)nc3C2)cc1 (stereo not given)	96	-1	7	4	5	0
